In ChEMBL document CHEMBL4364301 (Eur J Med Chem, 2019) one finds IC50 data, which are given here for one compound.

For assay [1], the target named is T1, Androgen receptor (Rattus norvegicus, UniProt P15207).
T1 sequence (P15207 whole entry): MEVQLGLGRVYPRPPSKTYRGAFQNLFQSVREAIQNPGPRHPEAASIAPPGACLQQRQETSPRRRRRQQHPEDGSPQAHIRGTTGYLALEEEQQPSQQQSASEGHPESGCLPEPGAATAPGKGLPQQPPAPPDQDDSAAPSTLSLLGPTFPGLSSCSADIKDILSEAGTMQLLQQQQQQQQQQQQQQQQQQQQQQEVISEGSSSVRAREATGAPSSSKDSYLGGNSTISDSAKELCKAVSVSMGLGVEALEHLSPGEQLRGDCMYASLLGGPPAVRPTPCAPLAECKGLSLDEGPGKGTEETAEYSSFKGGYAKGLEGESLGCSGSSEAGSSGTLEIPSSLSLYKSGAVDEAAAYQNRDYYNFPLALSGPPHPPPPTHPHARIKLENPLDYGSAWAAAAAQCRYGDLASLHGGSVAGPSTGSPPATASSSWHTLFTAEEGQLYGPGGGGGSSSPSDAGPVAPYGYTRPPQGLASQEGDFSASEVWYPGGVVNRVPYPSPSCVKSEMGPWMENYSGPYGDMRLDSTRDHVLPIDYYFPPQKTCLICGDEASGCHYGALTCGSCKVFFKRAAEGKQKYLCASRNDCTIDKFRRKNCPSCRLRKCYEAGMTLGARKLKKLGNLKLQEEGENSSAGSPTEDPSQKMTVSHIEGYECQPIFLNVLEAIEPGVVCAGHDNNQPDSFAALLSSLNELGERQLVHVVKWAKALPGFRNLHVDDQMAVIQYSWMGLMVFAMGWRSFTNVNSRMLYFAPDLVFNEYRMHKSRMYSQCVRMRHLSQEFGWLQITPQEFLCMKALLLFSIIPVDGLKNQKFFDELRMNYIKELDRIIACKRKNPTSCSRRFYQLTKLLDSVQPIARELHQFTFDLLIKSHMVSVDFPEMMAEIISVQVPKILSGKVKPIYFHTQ
Kind of assay: Antagonist activity at GAL4-DBD fused rat androgen receptor expressed in UAS-bla 293 cells assessed as reduction in R1881-induced activation incubated for 16 hrs followed by fluorescence substrate addition and measured after 2 hrs by beta lactamase reporter gene assay. The assay is classed as cell-based.

In assay [2] the test system is DU-145. As to the kind of experiment: Antiproliferative activity against human DU145 cells assessed as reduction in cell growth incubated for 96 hrs by propidium iodide based 2D monolayer assay. The note with it: DU-145, 96 h. Format: functional. In a few lines: (§1)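 After 24 h recovery, compound in medium or medium alone (control wells) was added at 10 half-log concentrations from 0.0032 to 100 µM, in triplicate, with at most 0.3% DMSO. After 96 h, wells were PBS-washed, stained with 7 µg/ml PI and 0.1% Triton X-100, and fluorescence read at 530/620 nm. IC50 came from a 4-parameter fit, geometric mean.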

For assay [3], the system named is LNCaP. As to the kind of experiment: Antiproliferative activity against human LNCAP cells assessed as reduction in cell growth incubated for 96 hrs by propidium iodide based 2D monolayer assay. Format: functional. In a few lines: as §1
Assay [4] concerns CWR22R. Kind of assay: Antiproliferative activity against human 22Rv1 cells assessed as reduction in cell growth incubated for 96 hrs by propidium iodide based 2D monolayer assay. The assay is classed as functional. The note with it: 22Rv1, 96 h. The gist of the method:
as §1

Assay [5] has as its system VCaP. Kind of assay: Antiproliferative activity against human VCaP cells assessed as reduction in cell growth incubated for 96 hrs by propidium iodide based 2D monolayer assay. The assay is classed as functional. The gist of the method:
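VCaP cells in RPMI 1640 with 10% FCS at 37 °C, 5% CO2, seeded 4,000–20,000 cells/well and left 24 h before dosing. Compounds from DMSO stocks were diluted in half-log steps in medium, 10 concentrations 0.0032–100 μM, triplicate wells, max 0.3% DMSO. After 96 h, cells were washed, stained with 7 μg/ml propidium iodide plus 0.1% Triton X-100 for 1–2 h at room temperature, and fluorescence read at ex 530/em 620 nm.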

Consider `CC(O)(COc1ccc(C#N)cc1)C(=O)Nc1ccc(C#N)c(C(F)(F)F)c1` (racemic), for which the IC50 (in general, the midpoint of a concentration-inhibition curve) is 36 nM in assay [1]; 44.6 µM in assay [2]; 20.9 µM in assay [3]; 24.8 µM in assay [4]; 24.5 µM in assay [5].
